Results as given in ChEMBL document CHEMBL1268908, “Design, synthesis, radiolabeling, and in vivo evaluation of carbon-11 labeled N-[2-[4-(3-cyanopyridin-2-yl)piperazin-1-yl]ethyl]-3-methoxybenzamide, a potential positron emission tomography tracer for the dopamine D(4) receptors” (J Med Chem, 2010).

Experiments:
[1] = Biodistribution in rhesus monkey cerebellum at 150.3 MBq, iv after 11 mins; format: ADME, organism-based, Macaca mulatta; conditions: in vivo
Procedure, shortened: (§1)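 Male rhesus monkey under ketamine (10 mg/kg im) with head fixation. After a 20 min 68Ge-68Ga transmission scan, the [11C]-labelled tracer in saline (pH 7.4) was injected iv, at 2.9 TBq/μmol specific radioactivity at injection. A dynamic 3D PET scan followed over 90 min (6×0.5, 7×1, 20×2, 8×5 min frames). Regions were defined on T1-weighted 1.5 T MRI, and uptake is given as %ID/mL.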

[2] = Biodistribution in rhesus monkey occipital lobe at 150.3 MBq, iv after 87.5 mins; format: ADME, organism-based, Macaca mulatta; conditions: in vivo
[3] = Biodistribution in rhesus monkey cingulate cortex at 150.3 MBq, iv after 72.5 mins; format: ADME, organism-based, Macaca mulatta; conditions: in vivo
Procedure, shortened: (§2)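 Single male rhesus monkey anesthetized with ketamine 10 mg/kg im, head fixed. Attenuation correction by 20 min 68Ge-68Ga transmission scan. [11C]-tracer in saline (pH 7.4) given iv, specific radioactivity 2.9 TBq/μmol at injection. Dynamic 3D PET emission scan over 90 min in frames of 0.5 to 5 min. MRI T1 images used to define VOIs. Uptake expressed as […].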

[4] = Biodistribution in rhesus monkey occipital lobe at 150.3 MBq, iv after 41 mins; format: ADME, organism-based, Macaca mulatta; conditions: in vivo
Procedure, shortened: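 A male rhesus monkey was anaesthetised with ketamine 10 mg/kg im and placed in a head fixation device. A 20 min 68Ge-68Ga transmission scan was run for attenuation correction. Radiotracer in saline (pH 7.4) was given iv, about 52 pmol (18 ng), at 2.9 TBq/μmol at injection. A dynamic 3D PET scan followed for 90 min. Regional VOIs were defined on a T1-weighted MRI, with uptake expressed as %ID/mL.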

[5] = Biodistribution in rhesus monkey cerebellum at 150.3 MBq, iv after 8.5 mins; format: ADME, organism-based, Macaca mulatta; conditions: in vivo; procedure, shortened: as §1
[6] = tested on: Striatum; assay: Biodistribution in rhesus monkey striatum at 150.3 MBq, iv after 17 mins; conditions: in vivo
[7] = Biodistribution in rhesus monkey cerebellum at 150.3 MBq, iv after 2.25 mins; format: ADME, organism-based, Macaca mulatta; conditions: in vivo, 135 s; procedure, shortened: as §1
[8] = tested on: Hippocampus; assay: Biodistribution in rhesus monkey hippocampus at 150.3 MBq, iv after 2.25 mins; format: ADME, organism-based, Macaca mulatta; conditions: in vivo, 135 s; procedure, shortened: as §2
[9] = tested on: Striatum; assay: Biodistribution in rhesus monkey striatum at 150.3 MBq, iv after 6.5 mins; format: ADME, organism-based, Macaca mulatta; conditions: in vivo
[10] = Biodistribution in rhesus monkey cingulate cortex at 150.3 MBq, iv after 3.5 mins; format: ADME, organism-based, Macaca mulatta; conditions: in vivo; procedure, shortened: as §1
[11] = Biodistribution in rhesus monkey occipital lobe at 150.3 MBq, iv after 1.25 mins; format: ADME, organism-based, Macaca mulatta; conditions: in vivo, 75 s
Procedure, shortened: (§3)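 Male rhesus monkey under ketamine 10 mg/kg im, head fixed; 20 min 68Ge-68Ga transmission scan, then 90 min dynamic 3D PET (6×0.5, 7×1, 20×2, 8×5 min frames) after iv [11C]-labelled tracer in saline, specific radioactivity about 2.9 TBq/μmol at injection. Regions defined on T1-weighted MRI; uptake expressed as % injected dose per mL.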

[12] = tested on: Hippocampus; assay: Biodistribution in rhesus monkey hippocampus at 150.3 MBq, iv after 67.5 mins; format: ADME, organism-based, Macaca mulatta; conditions: in vivo, 1.125 h; procedure, shortened: as §3
[13] = tested on: Striatum; assay: Biodistribution in rhesus monkey striatum at 150.3 MBq, iv after 62.5 mins; format: ADME, organism-based, Macaca mulatta; conditions: in vivo
[14] = Biodistribution in rhesus monkey entorhinal cortex at 150.3 MBq, iv after 21 mins; format: ADME, organism-based, Macaca mulatta; conditions: in vivo, 0.35 h; procedure, shortened: as §2
[15] = tested on: Hippocampus; assay: Biodistribution in rhesus monkey hippocampus at 150.3 MBq, iv after 57.5 mins; format: ADME, organism-based, Macaca mulatta; conditions: in vivo; procedure, shortened: as §3
[16] = tested on: Hippocampus; assay: Biodistribution in rhesus monkey hippocampus at 150.3 MBq, iv after 27 mins; format: ADME, organism-based, Macaca mulatta; conditions: in vivo, 0.45 h; procedure, shortened: as §2
[17] = tested on: Striatum; assay: Biodistribution in rhesus monkey striatum at 150.3 MBq, iv after 52.5 mins; format: ADME, organism-based, Macaca mulatta; conditions: in vivo, 0.875 h
[18] = tested on: Striatum; assay: Biodistribution in rhesus monkey striatum at 150.3 MBq, iv after 87.5 mins; format: ADME, organism-based, Macaca mulatta; conditions: in vivo
[19] = tested on: Striatum; assay: Biodistribution in rhesus monkey striatum at 150.3 MBq, iv after 27 mins; format: ADME, organism-based, Macaca mulatta; conditions: in vivo, 0.45 h
[20] = tested on: Hippocampus; assay: Biodistribution in rhesus monkey hippocampus at 150.3 MBq, iv after 7.5 mins; format: ADME, organism-based, Macaca mulatta; conditions: in vivo, 0.125 h; procedure, shortened: as §3
[21] = tested on: Striatum; assay: Biodistribution in rhesus monkey striatum at 150.3 MBq, iv after 31 mins; format: ADME, organism-based, Macaca mulatta; conditions: in vivo
[22] = tested on: Hippocampus; assay: Biodistribution in rhesus monkey hippocampus at 150.3 MBq, iv after 2.75 mins; format: ADME, organism-based, Macaca mulatta; conditions: in vivo, 165 s; procedure, shortened: as §2
[23] = Biodistribution in rhesus monkey occipital lobe at 150.3 MBq, iv after 67.5 mins; format: ADME, organism-based, Macaca mulatta; conditions: in vivo, 1.125 h
[24] = Biodistribution in rhesus monkey retina at 150.3 MBq, iv after 25 mins; format: ADME, organism-based, Macaca mulatta; conditions: in vivo
[25] = Biodistribution in rhesus monkey retina at 150.3 MBq, iv after 33 mins; format: ADME, organism-based, Macaca mulatta; conditions: in vivo, 0.55 h
[26] = Biodistribution in rhesus monkey entorhinal cortex at 150.3 MBq, iv after 45 mins; format: ADME, organism-based, Macaca mulatta; conditions: in vivo, 0.75 h; procedure, shortened: as §2
[27] = Biodistribution in rhesus monkey entorhinal cortex at 150.3 MBq, iv after 29 mins; format: ADME, organism-based, Macaca mulatta; conditions: in vivo; procedure, shortened: as §2
[28] = tested on: Hippocampus; assay: Biodistribution in rhesus monkey hippocampus […], iv after 17 mins; format: ADME, organism-based, Macaca mulatta; conditions: in vivo, in the assay text read “150.3 MBq” for “170.3 MBq”; procedure, shortened: as §3
[29] = tested on: Hippocampus; assay: Biodistribution in rhesus monkey hippocampus at 150.3 MBq, iv after 8.5 mins; format: ADME, organism-based, Macaca mulatta; conditions: in vivo; procedure, shortened: as §3

Drug uptake [1]: 24.15 kBq/ml
Drug uptake [2]: 7.721 kBq/ml
Drug uptake [3]: 9.513 kBq/ml
Drug uptake [4]: 9.836 kBq/ml
Drug uptake [5]: 27.59 kBq/ml
Drug uptake [6]: 20.6138 kBq/ml
Drug uptake [7]: 44.35 kBq/ml
Drug uptake [8]: 50.51 kBq/ml
Drug uptake [9]: 36.37 kBq/ml
Drug uptake [10]: 42.88 kBq/ml
Drug uptake [11]: 55.16 kBq/ml
Drug uptake [12]: 8.799 kBq/ml
Drug uptake [13]: 9.547 kBq/ml
Drug uptake [14]: 19.46 kBq/ml
Drug uptake [15]: 7.745 kBq/ml
Drug uptake [16]: 15.74 kBq/ml
Drug uptake [17]: 10.06 kBq/ml
Drug uptake [18]: 8.125 kBq/ml
Drug uptake [19]: 16.63 kBq/ml
Drug uptake [20]: 34.09 kBq/ml
Drug uptake [21]: 14.4435 kBq/ml
Drug uptake [22]: 47.34 kBq/ml
Drug uptake [23]: 7.697 kBq/ml
Drug uptake [24]: 56.02 kBq/ml
Drug uptake [25]: 57.47 kBq/ml
Drug uptake [26]: 10.89 kBq/ml
Drug uptake [27]: 15.05 kBq/ml
Drug uptake [28]: 19.15 kBq/ml
Drug uptake [29]: 30.9853 kBq/ml
SMILES: [11CH3]Oc1cccc(C(=O)NCCN2CCN(c3ncccc3C#N)CC2)c1
